Experimental data published in ChEMBL document CHEMBL1143300, “Synthesis and activity evaluation of benzoylurea derivatives as potential antiproliferative agents” (Bioorg Med Chem Lett, 2009).
Values belong to the compound of their own block, whether it stands above or below them. Calls of active or inactive are those of the source. The calls are words filed in the database; no cut-off is given here.

Tests used:
Format in all cases: functional, cell-based
CCRF-CEM [1] = assay: Antiproliferative activity against human CEM cells after 72 hrs by MTT assay
Summary of the method: (§1)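 MTT read-out of tumour cell proliferation after 72 h of drug exposure. IC50 is the drug concentration giving 50% inhibition of proliferation. Each experiment was repeated three times under identical conditions.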

Bel-7402 = assay: Antiproliferative activity against human Bel7402 cells after 72 hrs by MTT assay; conditions: Bel-7402, 72 h; summary of the method: as §1
SMMC-7721 = assay: Antiproliferative activity against human SMMC7721 cells after 72 hrs by MTT assay; conditions: SMMC-7721, 72 h; summary of the method: as §1
CCRF-CEM [2] = assay: Cell cycle arrest in human CEM cells assessed as accumulation at G2/M phase at 3.2 uM after 12 hrs by flow cytometry; conditions: 0.1 uM, in the assay text read “0.1 uM” for “3.2 uM”
Summary of the method: (§2)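 CEM cells were left untreated or drug-exposed for 12 h at 37 °C, then collected, fixed in methanol and DNA-stained with a fluorescent dye. Cell-cycle distribution was read by flow cytometry using a conventional cell cycle protocol, with untreated cells as reference.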

CCRF-CEM [3] = assay: Cell cycle arrest in human CEM cells assessed as accumulation at G2/M phase at 0.1 uM after 12 hrs by flow cytometry; summary of the method: as §2
HepG2 = assay: Antiproliferative activity against human HepG2 cells after 72 hrs by MTT assay; conditions: HepG2, 72 h; summary of the method: as §1
CCRF-CEM [4] = assay: Cell cycle arrest in human CEM cells assessed as accumulation at G2/M phase at 0.69 uM after 12 hrs by flow cytometry; summary of the method: as §2
CCRF-CEM [5] = assay: Effect on necrosis-mediated morphological changes in human CEM cells assessed as destruction of cytoplasm and nucleic membrane at 0.69 uM after 12 hrs by Giemsa staining
Summary of the method: (§3)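 After 12 h of drug incubation, CEM cells were spun onto slides by cytospin, air-dried, fixed with methanol and Giemsa-stained. Morphology was examined at 400× magnification.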

CCRF-CEM [6] = assay: Effect on necrosis-mediated morphological changes in human CEM cells assessed as destruction of cytoplasm and nucleic membrane at IC75 after 12 hrs by Giemsa staining; summary of the method: as §3
CCRF-CEM [7] = assay: Effect on apoptosis-mediated morphological changes in human CEM cells at 3.2 uM after 12 hrs by Giemsa staining; summary of the method: as §3

Structure (SMILES): O=C(CBr)Nc1cccc(C(=O)NC(=O)Nc2ccccc2)c1
- IC50 (CCRF-CEM [1]): 5.01 µM

Structure (SMILES): CNC(=O)NC(=O)c1cccc(NC(=O)CBr)c1
- IC50 (CCRF-CEM [1]): 3.16 µM

Structure (SMILES): CC(Br)C(=O)Nc1cccc(CC(=O)NC(N)=O)c1 (configuration not stated)
- IC50 (CCRF-CEM [1]): > 20 µM

Structure (SMILES): CC[C@]1(O)C[C@H]2CN(CCc3c([nH]c4ccccc34)[C@@](C(=O)OC)(c3cc4c(cc3OC)N(C=O)[C@H]3[C@@](O)(C(=O)OC)[C@H](OC(C)=O)[C@]5(CC)C=CCN6CC[C@]43[C@@H]65)C2)C1 [VINCRISTINE]
- IC50 (Bel-7402): 0.04 µM
- IC50 (SMMC-7721): 52.2 µM
- Activity (CCRF-CEM [2]): Active
- Activity (CCRF-CEM [3]): Active

Structure (SMILES): CNC(=O)NC(=O)c1cccc(NC(=O)CCl)c1
- IC50 (CCRF-CEM [1]): 9.1 µM

Structure (SMILES): O=C(CBr)Nc1cccc(C(=O)NC(=O)Nc2ccc3c(c2)OCO3)c1
- IC50 (CCRF-CEM [1]): 1.5 µM

Structure (SMILES): COc1cc(NC(=O)NC(=O)c2cccc(NC(=O)CBr)c2)cc(OC)c1OC
- IC50 (CCRF-CEM [1]): 0.33 µM
- IC50 (Bel-7402): 1.4 µM
- IC50 (HepG2): 0.82 µM
- IC50 (SMMC-7721): 0.67 µM
- Activity (CCRF-CEM [4]): inactive
- Activity (CCRF-CEM [5]): Active

Structure (SMILES): CC(Br)C(=O)Nc1cccc(C(=O)NC(=O)Nc2ccccn2)c1 (configuration not stated)
- IC50 (CCRF-CEM [1]): 6.23 µM

Structure (SMILES): COc1cc(NC(=O)NC(=O)c2cccc(NC(=O)C(C)Br)c2)cc(OC)c1OC (configuration not stated)
- IC50 (CCRF-CEM [1]): 1.33 µM

Structure (SMILES): CC(Br)C(=O)Nc1cccc(C(=O)NC(N)=O)c1 (configuration not stated)
- IC50 (Bel-7402): 1.12 µM
- IC50 (HepG2): 1.2 µM
- IC50 (SMMC-7721): 9.26 µM
- Activity (CCRF-CEM [7]): Active

The next lines start with results.

- IC50 (CCRF-CEM [1]): 12.1 µM
Structure (SMILES): CC(Br)C(=O)Nc1cccc(C(=O)NC(=O)Nc2ccc3c(c2)OCO3)c1 (configuration not stated)

- IC50 (CCRF-CEM [1]): > 20 µM
Structure (SMILES): CC(Br)C(=O)Nc1cccc(C(=O)NC(=O)Nc2ccccc2)c1 (configuration not stated)

- IC50 (CCRF-CEM [1]): > 20 µM
Structure (SMILES): CNC(=O)NC(=O)c1cccc(NC(=O)C(C)Cl)c1 (configuration not stated)

- IC50 (CCRF-CEM [1]): 12.6 µM
Structure (SMILES): NC(=O)NC(=O)Cc1cccc(NC(=O)CCl)c1

- IC50 (CCRF-CEM [1]): 1.38 µM
Structure (SMILES): NC(=O)NC(=O)/C=C/c1cccc(NC(=O)CBr)c1

- IC50 (CCRF-CEM [1]): 0.7 µM
- IC50 (Bel-7402): 1.2 µM
- IC50 (HepG2): 0.9 µM
- IC50 (SMMC-7721): 0.93 µM
Structure (SMILES): O=C(CBr)Nc1cccc(C(=O)NC(=O)Nc2ccccn2)c1
- Activity (CCRF-CEM [6]): Active

- IC50 (CCRF-CEM [1]): 9.32 µM
Structure (SMILES): CNC(=O)NC(=O)c1cccc(NC(=O)C(C)Br)c1 (configuration not stated)
